# Active and inactive are the calls of the source. No cut-off for these calls is given here.
# Key:
# Staphylococcus aureus [1] = test: Antibacterial activity against Staphylococcus aureus ATCC 29213 after 16 to 20 hrs by broth microdilution method; assay type: functional
# In short: (§1)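 Broth microdilution per CLSI. Bacteria grown 4-6 h (about 10⁸ CFU/mL), then diluted to about 10⁶ CFU/mL. Medium: Mueller-Hinton broth, except Luria-Bertani broth for E. coli. Compounds in sterile water, twofold series 256-0.5 µg/mL, mixed 1:1 with inoculum, 37 °C for 16-20 h. MIC is the lowest concentration without visible growth. Duplicate wells; experiment repeated at least twice.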
# Enterococcus faecalis = test: Antibacterial activity against Enterococcus faecalis ATCC 29212 after 16 to 20 hrs by broth microdilution method; assay type: functional; in short: as §1
# Escherichia coli [2] = test: Antibacterial activity against Escherichia coli ATCC 25922 after 16 to 20 hrs by broth microdilution method; assay type: functional; in short: as §1
# Salmonella enterica = test: Antibacterial activity against Salmonella enterica ATCC 13076 after 16 to 20 hrs by broth microdilution method; assay type: functional; in short: as §1
# [3] = Hemolytic activity in sheep RBC after 1 hr; assay type: ADME, cell-based, Ovis aries, Erythrocyte; conditions: sheep red blood cells (erythrocytes)
# In short: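 Sheep red blood cells (150 µL suspension) mixed with 50 µL of compound dilutions (5120-10 µg/mL), 1 h at 37 °C, then centrifuged. Supernatant read at 540 nm. Percent hemolysis calculated relative to RBC-only control (0%) and 0.1% Triton X-100 (100%).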
# Staphylococcus aureus [4] = test: Antibacterial activity against methicillin-resistant Staphylococcus aureus clinical isolate 1105183 cono7 after 16 to 20 hrs by broth microdilution method; assay type: functional
# In short: (§2)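 CLSI broth microdilution in Mueller-Hinton broth. A 4-6 h culture was diluted to about 10⁶ CFU/mL and mixed 1:1 with compound dilutions prepared at 256 to 0.5 µg/mL from aqueous stocks. Plates were incubated at 37 °C for 16-20 h and read visually for MIC. Each concentration was run in duplicate, and the experiment was repeated at least twice. Vancomycin and meropenem were comparators.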
# Staphylococcus aureus [5] = test: Antibacterial activity against methicillin-resistant Staphylococcus aureus clinical isolate 20130911034sau after 16 to 20 hrs by broth microdilution method; assay type: functional; in short: as §2
# Staphylococcus aureus [6] = test: Antibacterial activity against methicillin-resistant Staphylococcus aureus clinical isolate 0831010 after 16 to 20 hrs by broth microdilution method; assay type: functional; in short: as §2
# Staphylococcus aureus [7] = test: Antibacterial activity against methicillin-resistant Staphylococcus aureus clinical isolate 1104060 after 16 to 20 hrs by broth microdilution method; assay type: functional; in short: as §2
# Staphylococcus aureus [8] = test: Antibacterial activity against methicillin-resistant Staphylococcus aureus clinical isolate 20131012632sau after 16 to 20 hrs by broth microdilution method; assay type: functional; in short: as §2
# Staphylococcus aureus [9] = test: Antibacterial activity against methicillin-resistant Staphylococcus aureus clinical isolate 1207007 after 16 to 20 hrs by broth microdilution method; assay type: functional; in short: as §2
# Staphylococcus aureus [10] = test: Antibacterial activity against methicillin-resistant Staphylococcus aureus clinical isolate 1-may after 16 to 20 hrs by broth microdilution method; assay type: functional; in short: as §2
# Staphylococcus aureus [11] = test: Antibacterial activity against methicillin-resistant Staphylococcus aureus clinical isolate 0906202 after 16 to 20 hrs by broth microdilution method; assay type: functional; in short: as §2
# Staphylococcus aureus [12] = test: Antibacterial activity against methicillin-resistant Staphylococcus aureus clinical isolate 1208143 after 16 to 20 hrs by broth microdilution method; assay type: functional; in short: as §2
# Klebsiella pneumoniae [13] = test: Antibacterial activity against drug-resistant carbapenemase producing Klebsiella pneumoniae clinical isolate KP-14-8 after 16 to 20 hrs by broth microdilution method; assay type: functional; in short: as §2
# Klebsiella pneumoniae [14] = test: Antibacterial activity against drug-resistant carbapenemase producing Klebsiella pneumoniae clinical isolate KP-13-45 after 16 to 20 hrs by broth microdilution method; assay type: functional; in short: as §2
# Klebsiella pneumoniae [15] = test: Antibacterial activity against drug-resistant carbapenemase producing Klebsiella pneumoniae clinical isolate KP-14-3 after 16 to 20 hrs by broth microdilution method; assay type: functional; in short: as §2
# Klebsiella pneumoniae [16] = test: Antibacterial activity against drug-resistant carbapenemase producing Klebsiella pneumoniae clinical isolate KP-14-1 after 16 to 20 hrs by broth microdilution method; assay type: functional; in short: as §2
# Klebsiella pneumoniae [17] = test: Antibacterial activity against drug-resistant carbapenemase producing Klebsiella pneumoniae clinical isolate KP-14-4 after 16 to 20 hrs by broth microdilution method; assay type: functional; in short: as §2
# Klebsiella pneumoniae [18] = test: Antibacterial activity against drug-resistant carbapenemase producing Klebsiella pneumoniae clinical isolate KP-13-54 after 16 to 20 hrs by broth microdilution method; assay type: functional; in short: as §2
# Klebsiella pneumoniae [19] = test: Antibacterial activity against drug-resistant carbapenemase producing Klebsiella pneumoniae clinical isolate KP-14-2 after 16 to 20 hrs by broth microdilution method; assay type: functional; in short: as §2
# Klebsiella pneumoniae [20] = test: Antibacterial activity against drug-resistant carbapenemase producing Klebsiella pneumoniae clinical isolate EC-13-23 after 16 to 20 hrs by broth microdilution method; assay type: functional; in short: as §2
# Klebsiella pneumoniae [21] = test: Antibacterial activity against drug-resistant carbapenemase producing Klebsiella pneumoniae clinical isolate KP-14-5 after 16 to 20 hrs by broth microdilution method; assay type: functional; in short: as §2
# Klebsiella pneumoniae [22] = test: Antibacterial activity against drug-resistant carbapenemase producing Klebsiella pneumoniae clinical isolate KP-13-55 after 16 to 20 hrs by broth microdilution method; assay type: functional; in short: as §2
# Klebsiella pneumoniae [23] = test: Antibacterial activity against drug-resistant carbapenemase producing Klebsiella pneumoniae clinical isolate KP-14-45 after 16 to 20 hrs by broth microdilution method; assay type: functional; in short: as §2
# Klebsiella pneumoniae [24] = test: Antibacterial activity against drug-resistant carbapenemase producing Klebsiella pneumoniae clinical isolate KP-14-18 after 16 to 20 hrs by broth microdilution method; assay type: functional; in short: as §2
# Escherichia coli [25] = test: Antibacterial activity against drug-resistant NDM1 producing Escherichia coli clinical isolate EC-13-49 after 16 to 20 hrs by broth microdilution method; assay type: functional; in short: as §2
# Escherichia coli [26] = test: Antibacterial activity against drug-resistant NDM1 producing Escherichia coli clinical isolate Ecl-14-58 after 16 to 20 hrs by broth microdilution method; assay type: functional; in short: as §2
# Escherichia coli [27] = test: Antibacterial activity against drug-resistant NDM1 producing Escherichia coli clinical isolate KP-13-58 after 16 to 20 hrs by broth microdilution method; assay type: functional; in short: as §2
# Escherichia coli [28] = test: Antibacterial activity against drug-resistant NDM1 producing Escherichia coli clinical isolate Ecl-13-62 after 16 to 20 hrs by broth microdilution method; assay type: functional; in short: as §2
# Escherichia coli [29] = test: Antibacterial activity against drug-resistant NDM1 producing Escherichia coli clinical isolate EC-14-54 after 16 to 20 hrs by broth microdilution method; assay type: functional; in short: as §2
# Escherichia coli [30] = test: Antibacterial activity against drug-resistant NDM1 producing Escherichia coli clinical isolate Ecl-14-59 after 16 to 20 hrs by broth microdilution method; assay type: functional; in short: as §2
# Escherichia coli [31] = test: Antibacterial activity against drug-resistant NDM1 producing Escherichia coli clinical isolate EA-14-61 after 16 to 20 hrs by broth microdilution method; assay type: functional; in short: as §2
# Escherichia coli [32] = test: Antibacterial activity against drug-resistant NDM1 producing Escherichia coli clinical isolate Ecl-14-56 after 16 to 20 hrs by broth microdilution method; assay type: functional; in short: as §2
# Escherichia coli [33] = test: Antibacterial activity against drug-resistant NDM1 producing Escherichia coli clinical isolate 1460 after 16 to 20 hrs by broth microdilution method; assay type: functional; in short: as §2
# Escherichia coli [34] = test: Antibacterial activity against drug-resistant NDM1 producing Escherichia coli clinical isolate SM-15-84 after 16 to 20 hrs by broth microdilution method; assay type: functional; in short: as §2
# Escherichia coli [35] = test: Antibacterial activity against drug-resistant NDM1 producing Escherichia coli clinical isolate CF-15-61 after 16 to 20 hrs by broth microdilution method; assay type: functional; in short: as §2
# Escherichia coli [36] = test: Antibacterial activity against drug-resistant NDM1 producing Escherichia coli clinical isolate CF-13-61 after 16 to 20 hrs by broth microdilution method; assay type: functional; in short: as §2
# Staphylococcus aureus [37] = test: Induction of cytoplasmic membrane depolarization in Staphylococcus aureus ATCC 29213 at 10 to 20 ug/ml measured every 2 mins for 12 mins by DiSC35 dye-based fluorescence assay; assay type: functional, organism-based
# In short: (§3)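 Mid-log cells (~10⁸ CFU/mL) were suspended in PBS (S. aureus) or HEPES/glucose/KCl with EDTA (E. coli). They were preloaded with DiSC3(5) for 30 min (S. aureus) or 40 min (E. coli), and baseline fluorescence was read for 8 min. Compound was added to 20 µg/mL final, and fluorescence (ex 622/em 670 nm) was read every 2 min for 12 min. Water served as control.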
# Escherichia coli [38] = test: Induction of cytoplasmic membrane depolarization in Escherichia coli ATCC 25922 at 10 to 20 ug/ml measured every 2 mins for 12 mins by DiSC35 dye-based fluorescence assay; assay type: functional, organism-based; in short: as §3
# Staphylococcus aureus [39] = test: Induction of inner membrane permeabilization in Staphylococcus aureus ATCC 29213 at 10 to 20 ug/ml measured every 2 mins for 12 mins by propidium iodide staining-based fluorescence assay; assay type: functional, organism-based
# In short: (§4)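 Mid-log cells (~10⁸ CFU/mL) were suspended in PBS (S. aureus) or HEPES/glucose/KCl (E. coli). They were preincubated with propidium iodide for 30 min (S. aureus) or 40 min (E. coli), and baseline fluorescence was read for 8 min. Compound was added to 20 µg/mL final, and fluorescence (ex 535/em 617 nm) was read every 2 min for 12 min.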
# Escherichia coli [40] = test: Induction of inner membrane permeabilization in Escherichia coli ATCC 25922 at 10 to 20 ug/ml measured every 2 mins for 12 mins by propidium iodide staining-based fluorescence assay; assay type: functional, organism-based; in short: as §4
structure (smiles),measurement,setting,value
CCCCCCCC[N+](C)(C)CC(=O)Nc1ccc(C(=O)/C=C/c2ccc(Cl)cc2)cc1.[Cl-],MIC,Staphylococcus aureus [1],2 µg/mL
same,MIC,Enterococcus faecalis,2 µg/mL
same,MIC,Escherichia coli [2],4 µg/mL
same,MIC,Salmonella enterica,8 µg/mL
same,HC50 at 1 h,[3],> 500 µg/mL
same,MIC,Staphylococcus aureus [4],1 µg/mL
same,MIC,Staphylococcus aureus [5],0.5 µg/mL
same,MIC,Staphylococcus aureus [6],1 µg/mL
same,MIC,Staphylococcus aureus [7],4 µg/mL
same,MIC,Staphylococcus aureus [8],2 µg/mL
same,MIC,Staphylococcus aureus [9],0.5 µg/mL
same,MIC,Staphylococcus aureus [10],2 µg/mL
same,MIC,Staphylococcus aureus [11],1 µg/mL
same,MIC,Staphylococcus aureus [12],2 µg/mL
same,MIC,Klebsiella pneumoniae [13],8 µg/mL
same,MIC,Klebsiella pneumoniae [14],8 µg/mL
same,MIC,Klebsiella pneumoniae [15],8 µg/mL
same,MIC,Klebsiella pneumoniae [16],16 µg/mL
same,MIC,Klebsiella pneumoniae [17],8 µg/mL
same,MIC,Klebsiella pneumoniae [18],8 µg/mL
same,MIC,Klebsiella pneumoniae [19],16 µg/mL
same,MIC,Klebsiella pneumoniae [20],8 µg/mL
same,MIC,Klebsiella pneumoniae [21],8 µg/mL
same,MIC,Klebsiella pneumoniae [22],32 µg/mL
same,MIC,Klebsiella pneumoniae [23],8 µg/mL
same,MIC,Klebsiella pneumoniae [24],16 µg/mL
same,MIC,Escherichia coli [25],16 µg/mL
same,MIC,Escherichia coli [26],4 µg/mL
same,MIC,Escherichia coli [27],4 µg/mL
same,MIC,Escherichia coli [28],8 µg/mL
same,MIC,Escherichia coli [29],16 µg/mL
same,MIC,Escherichia coli [30],8 µg/mL
same,MIC,Escherichia coli [31],4 µg/mL
same,MIC,Escherichia coli [32],4 µg/mL
same,MIC,Escherichia coli [33],8 µg/mL
same,MIC,Escherichia coli [34],16 µg/mL
same,MIC,Escherichia coli [35],8 µg/mL
same,MIC,Escherichia coli [36],8 µg/mL
same,Activity,Staphylococcus aureus [37],Active
same,Activity,Escherichia coli [38],Active
same,Activity,Staphylococcus aureus [39],Active
same,Activity,Escherichia coli [40],Active
CCCCCCCC[N+](C)(C)CC(=O)Nc1ccc(C(=O)/C=C/c2ccc(F)cc2)cc1.[Cl-],MIC,Staphylococcus aureus [1],2 µg/mL
same,MIC,Enterococcus faecalis,2 µg/mL
same,MIC,Escherichia coli [2],2 µg/mL
same,MIC,Salmonella enterica,4 µg/mL
same,HC50 at 1 h,[3],83 µg/mL
same,MIC,Staphylococcus aureus [4],1 µg/mL
same,MIC,Staphylococcus aureus [5],0.5 µg/mL
same,MIC,Staphylococcus aureus [6],0.5 µg/mL
same,MIC,Staphylococcus aureus [7],8 µg/mL
same,MIC,Staphylococcus aureus [8],2 µg/mL
same,MIC,Staphylococcus aureus [9],0.5 µg/mL
same,MIC,Staphylococcus aureus [10],1 µg/mL
same,MIC,Staphylococcus aureus [11],4 µg/mL
same,MIC,Staphylococcus aureus [12],2 µg/mL
same,MIC,Klebsiella pneumoniae [13],4 µg/mL
same,MIC,Klebsiella pneumoniae [14],4 µg/mL
same,MIC,Klebsiella pneumoniae [15],8 µg/mL
same,MIC,Klebsiella pneumoniae [16],4 µg/mL
same,MIC,Klebsiella pneumoniae [17],4 µg/mL
same,MIC,Klebsiella pneumoniae [18],4 µg/mL
same,MIC,Klebsiella pneumoniae [19],16 µg/mL
same,MIC,Klebsiella pneumoniae [20],2 µg/mL
same,MIC,Klebsiella pneumoniae [21],4 µg/mL
same,MIC,Klebsiella pneumoniae [22],8 µg/mL
same,MIC,Klebsiella pneumoniae [23],8 µg/mL
same,MIC,Klebsiella pneumoniae [24],8 µg/mL
same,MIC,Escherichia coli [25],4 µg/mL
same,MIC,Escherichia coli [26],4 µg/mL
same,MIC,Escherichia coli [27],1 µg/mL
same,MIC,Escherichia coli [28],4 µg/mL
same,MIC,Escherichia coli [29],16 µg/mL
same,MIC,Escherichia coli [30],4 µg/mL
same,MIC,Escherichia coli [31],4 µg/mL
same,MIC,Escherichia coli [32],16 µg/mL
same,MIC,Escherichia coli [33],8 µg/mL
same,MIC,Escherichia coli [34],16 µg/mL
same,MIC,Escherichia coli [35],4 µg/mL
same,MIC,Escherichia coli [36],16 µg/mL
same,Activity,Staphylococcus aureus [37],Active
same,Activity,Escherichia coli [38],Active
same,Activity,Staphylococcus aureus [39],Active
same,Activity,Escherichia coli [40],Active
